Assay results reported in ChEMBL document CHEMBL4257510, “Mercaptoacetate thioesters and their hydrolysate mercaptoacetic acids jointly inhibit metallo-β-lactamase L1” (Medchemcomm, 2018).
The source made the active and inactive calls. The calls are words filed in the database; no cut-off is given here.

Experiments:
[1] = tested on: Escherichia coli; experiment: Potentiation of cefazolin-mediated antibacterial activity against Escherichia coli BL21(DE3) assessed as cefazolin MIC at 16 ug/ml after 16 hrs by broth macrodilution method (reference value: 4 ug/ml); type: functional
Outline: (§1)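 E. coli BL21(DE3) carrying pET26b-L1 was grown overnight in Mueller-Hinton broth at 37 °C, pelleted and resuspended to OD600 0.1. MICs were determined by CLSI broth macrodilution after at least 16 h at 37 °C, taking the lowest concentration with no visible growth. Triplicates in at least two independent experiments; highest MIC reported.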

[2] = tested on: Bacteria; experiment: Inhibition of bacterial metallo-beta-lactamase NDM1 expressed in Escherichia coli BL21 (DE3) at 20 uM using cefazolin as substrate preincubated for 30 mins followed by substrate addition
[3] = tested on: Bacteria; experiment: Inhibition of bacterial metallo-beta-lactamase ImiS expressed in Escherichia coli BL21 (DE3) at 20 uM using imipenem as substrate preincubated for 30 mins followed by substrate addition
[4] = tested on: Bacteria; experiment: Inhibition of bacterial metallo-beta-lactamase L1 expressed in Escherichia coli BL21 (DE3) assessed as cefazolin MIC at 16 ug/ml after 16 hrs by broth macrodilution method (reference value: 32 ug/ml); outline: as §1
[5] = Inhibition of bacterial metallo-beta-lactamase L1 expressed in Escherichia coli BL21 (DE3) using cefazolin as substrate preincubated for 30 mins followed by substrate addition; design: species or system Bacteria
Outline: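 IC50 measured at 25 °C with 50 µM cefazolin and inhibitor varied over 0.01–2 µM, after 30 min enzyme–inhibitor pre-incubation. Compounds were dissolved in DMSO and diluted in 30 mM Tris pH 7.0, with final DMSO below 0.1%.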

[6] = tested on: Bacteria; experiment: Inhibition of bacterial metallo-beta-lactamase L1 expressed in Escherichia coli BL21 (DE3) assessed as decrease in cefazolin MIC at 16 ug/ml after 16 hrs by broth macrodilution method relative to control; outline: as §1
[7] = tested on: Bacteria; experiment: Inhibition of bacterial metallo-beta-lactamase L1 expressed in Escherichia coli BL21 (DE3) at 20 uM using cefazolin as substrate preincubated for 30 mins followed by substrate addition relative to control
[8] = tested on: Bacteria; experiment: Binding affinity to bacterial metallo-beta-lactamase L1 expressed in Escherichia coli BL21 (DE3) assessed as change in gibbs free energy by ITC method
[9] = Drug metabolism assessed as bacterial metallo-beta-lactamase L1-mediated hydrolysis measured every 2 hrs for 24 hrs by UV-Vis spectroscopic analysis; type: ADME; settings: bacteria
Outline: (§2)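 Thioester in Tris buffer at pH 6.0, 7.0 or 8.5, or at pH 7.0 with increasing L1 concentration. Absorbance at 245 nm was recorded every 2 h over 24 h.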

[10] = tested on: Bacteria; experiment: Binding affinity to bacterial metallo-beta-lactamase L1 expressed in Escherichia coli BL21 (DE3) assessed as change in enthalpy by ITC method
[11] = tested on: Bacteria; experiment: Binding affinity to bacterial metallo-beta-lactamase L1 expressed in Escherichia coli BL21 (DE3) assessed as change in entropy by ITC method
[12] = Binding affinity to bacterial metallo-beta-lactamase L1 expressed in Escherichia coli BL21 (DE3) by ITC method; design: species or system Bacteria
[13] = tested on: L929; experiment: Cytotoxicity against mouse L929 cells up to 200 uM after 48 hrs by CCK8 assay; type: cell-based; settings: l929, 48 h
[14] = Stability in Tris buffer at pH 6 to 8.5 measured every 2 hrs for 24 hrs by UV-Vis spectroscopic analysis; type: physicochemical; settings: pH 6, 24 h; outline: as §2
[15] = Drug level assessed as bacterial metallo-beta-lactamase L1-mediated compound formation treated with 2-(((4-Chlorobenzoyl)methionyl)thio)acetic acid by HPLC method; type: ADME; settings: bacteria
Outline: (§3)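 L1-mediated hydrolysis of thioester followed by HPLC under IC50 assay conditions, on a C18 column (150 × 4.6 mm, 5 µm) at 1.0 mL/min.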

[16] = Retention time of compound by HPLC method; type: physicochemical; outline: as §3
[17] = tested on: Bacteria; experiment: Binding affinity to bacterial metallo-beta-lactamase L1 expressed in Escherichia coli BL21 (DE3) treated with 2-(((4-Chlorobenzoyl)methionyl)thio)acetic acid at 2 to 10 mM after 1 hr by STD NMR method
Outline: (§4)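 1H STD-NMR at 300 MHz on-resonance and 2000 MHz off-resonance saturation. Total saturation time 1.5 s, relaxation delay 2.5 s. Samples were run in D2O with 5% DMSO-d6 and 150 mM NaCl at pH 7.5, after 1 h pre-incubation. Compound came from 100 mM stock in DMSO-d6.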

[18] = tested on: Bacteria; experiment: Binding affinity to bacterial metallo-beta-lactamase L1 expressed in Escherichia coli BL21 (DE3) at 2 to 10 mM after 1 hr by STD NMR method; outline: as §4

Row | Structure (SMILES) | MIC [1] [µg/mL] | inhibition [2] | inhibition [3] | MIC [4] [µg/mL] | IC50 [5] [nM] | fold change (FC) [6] | inhibition [7] [%] | deltaG [8] [kcal/mol] | Drug metabolism [9] | deltaH [10] [kcal/mol] | TdeltaS [11] [kcal/mol] | Stability [14] | Drug metabolism [15] | Retention_time [16] [min] | Activity [17] | Activity [18] | Kd [12] [nM] | Activity [13]
1 | O=C(O)CSC(=O)[C@H](Cc1c[nH]c2ccccc12)NC(=O)c1ccc(C(F)(F)F)cc1 | 4 | inactive | inactive | 16 | 1030 | 2 to 4 | 90 to 95 |  |  |  |  |  |  |  |  |  |  | 
2 | O=C(O)CSC(=O)[C@H](Cc1c[nH]c2ccccc12)NC(=O)c1cccc([N+](=O)[O-])c1 | 4 | inactive | inactive | 16 | 800 | 2 to 4 | 90 to 95 |  |  |  |  |  |  |  |  |  |  | 
3 | CSCC[C@H](NC(=O)c1ccc([N+](=O)[O-])cc1)C(=O)SCC(=O)O | 4 | inactive | inactive | 8 | 170 | 2 to 4 | 90 to 95 | -7.18 | Metabolite_Detected | -16.8 | -9.6 | Stable |  |  |  |  | 5500 | Non-Toxic
4 | CSCC[C@H](NC(=O)c1ccc(Cl)cc1)C(=O)O |  |  |  |  |  |  |  |  |  |  |  |  | Metabolite_Detected | 4.2 | Active |  |  | 
5 | O=C(O)CS |  |  |  |  |  |  |  |  |  |  |  |  |  |  | Active |  |  | 
6 | O=C(O)CSC(=O)[C@H](Cc1c[nH]c2ccccc12)NC(=O)c1ccc(Br)cc1 | 4 | inactive | inactive | 16 | 880 | 2 to 4 | 90 to 95 |  |  |  |  |  |  |  |  |  |  | 
7 | O=C(O)CSC(=O)[C@H](Cc1c[nH]c2ccccc12)NC(=O)c1ccc(Cl)cc1 | 4 | inactive | inactive | 8 | 190 | 2 to 4 | 90 to 95 |  |  |  |  |  |  |  |  |  |  | 

More lines, in order of falling MIC [1], values ahead:

Row | MIC [1] [µg/mL] | inhibition [2] | inhibition [3] | MIC [4] [µg/mL] | IC50 [5] [nM] | fold change (FC) [6] | inhibition [7] [%] | deltaG [8] [kcal/mol] | Drug metabolism [9] | deltaH [10] [kcal/mol] | TdeltaS [11] [kcal/mol] | Stability [14] | Drug metabolism [15] | Retention_time [16] [min] | Activity [17] | Activity [18] | Structure (SMILES) | Kd [12] [nM] | Activity [13]
8 | 4 | inactive | inactive | 16 | 620 | 2 to 4 | 90 to 95 |  |  |  |  |  |  |  |  |  | O=C(O)CSC(=O)[C@H](Cc1c[nH]c2ccccc12)NC(=O)c1cccc(Br)c1 |  | 
9 | 4 | inactive | inactive | 16 | 940 | 2 to 4 | 90 to 95 | -6.43 | Metabolite_Detected | -28.2 | -21.8 | Stable |  | 4.5 |  | Active | CSCC[C@H](NC(=O)c1ccc(Cl)cc1)C(=O)SCC(=O)O | 19700 | Non-Toxic
10 | 4 | inactive | inactive | 16 | 750 | 2 to 4 | 90 to 95 |  |  |  |  |  |  |  |  |  | O=C(O)CSC(=O)[C@H](Cc1c[nH]c2ccccc12)NC(=O)c1ccc(F)cc1 |  | 
11 | 4 | inactive | inactive | 16 | 1200 | 2 to 4 | 90 to 95 |  |  |  |  |  |  |  |  |  | CSCC[C@H](NC(=O)c1cccc(Br)c1)C(=O)SCC(=O)O |  | 
12 | 4 | inactive | inactive | 8 | 370 | 2 to 4 | 90 to 95 |  | Metabolite_Detected |  |  | Stable |  |  |  |  | O=C(O)CSC(=O)[C@H](Cc1c[nH]c2ccccc12)NC(=O)c1ccc([N+](=O)[O-])cc1 |  | 
